Experimental data as given in ChEMBL document CHEMBL3425449, “Identification of MK-8133: An orexin-2 selective receptor antagonist with favorable development properties” (Bioorg Med Chem Lett, 2015).
Values after ≈ are worked out from the molar mass of the structure shown.

Legend:
[1] = molecular target: T1, Orexin/Hypocretin receptor type 1 (Homo sapiens, UniProt O43613); assay: Antagonist activity against human OX1R expressed in CHOK1 cells assessed as inhibition of orexin A-induced […] Ca2+ mobilization by FLIPR assay; assay type: functional, cell-based, CHO-K1
T1 sequence (O43613 whole entry): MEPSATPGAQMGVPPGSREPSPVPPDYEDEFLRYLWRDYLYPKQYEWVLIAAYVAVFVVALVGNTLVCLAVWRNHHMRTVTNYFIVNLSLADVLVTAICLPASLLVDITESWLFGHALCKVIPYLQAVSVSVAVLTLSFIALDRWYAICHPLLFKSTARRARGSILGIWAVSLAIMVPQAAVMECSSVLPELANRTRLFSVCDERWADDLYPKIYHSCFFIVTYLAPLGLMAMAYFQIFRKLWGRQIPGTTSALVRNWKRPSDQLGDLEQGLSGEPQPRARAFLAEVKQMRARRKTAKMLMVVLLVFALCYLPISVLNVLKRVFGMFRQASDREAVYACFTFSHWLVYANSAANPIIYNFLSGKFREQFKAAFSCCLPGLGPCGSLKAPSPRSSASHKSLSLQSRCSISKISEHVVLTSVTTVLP
Outline: (§1)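 Cell-based FLIPR assay measuring Ca2+ flux as the functional read-out of orexin receptor antagonism. Target is the human orexin receptor expressed in CHO-K1 cells.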

[2] = Solubility of the compound at pH 7; assay type: physicochemical; settings: buffer
[3] = Lipophilicity, log D of the compound by HPLC method; assay type: physicochemical
Orexin receptor type 2 [4] = molecular target: T2, Orexin receptor type 2 (Homo sapiens, UniProt O43614); assay: Antagonist activity against human OX2R expressed in CHOK1 cells assessed as inhibition of orexin A-induced […] Ca2+ mobilization by FLIPR assay; assay type: functional, cell-based, CHO-K1; outline: as §1
T2 sequence (O43614 whole entry): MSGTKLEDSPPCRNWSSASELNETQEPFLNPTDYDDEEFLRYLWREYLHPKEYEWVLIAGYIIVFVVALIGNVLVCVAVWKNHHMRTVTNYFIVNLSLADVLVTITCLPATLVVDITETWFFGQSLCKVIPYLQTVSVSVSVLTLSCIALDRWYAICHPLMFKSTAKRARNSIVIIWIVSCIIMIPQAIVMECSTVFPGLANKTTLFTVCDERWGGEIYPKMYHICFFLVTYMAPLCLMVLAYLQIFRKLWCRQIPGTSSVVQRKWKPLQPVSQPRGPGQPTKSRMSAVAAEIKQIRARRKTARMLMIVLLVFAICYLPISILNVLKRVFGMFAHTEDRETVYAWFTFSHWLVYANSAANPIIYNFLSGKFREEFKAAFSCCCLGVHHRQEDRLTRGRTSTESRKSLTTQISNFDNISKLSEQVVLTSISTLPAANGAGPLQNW

[5] = Intrinsic clearance in human microsomes; assay type: ADME, Microsome
CHO-K1 = assay: Selectivity index, ratio of IC50 for human OX1R expressed in CHOK1 cells to IC50 for human OX2R expressed in CHOK1 cells by FLIPR assay; assay type: cell-based
Outline: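 Ratio of OX1R FLIPR IC50 to OX2R FLIPR IC50. Both come from Ca2+-flux assays on human orexin receptors expressed in CHO-K1 cells, each averaged over n ≥ 2 experiments.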

Orexin receptor type 2 [6] = molecular target: T2, Orexin receptor type 2; assay: Displacement of [3H]-(S)-N-(2-(1H-pyrrol-1-yl)phenyl)-1-(2-(1-methyl-1H-benzo[d]imidazol-2-ylthio)acetyl)pyrrolidine-2-carboxamide from human OX2R expressed in CHOK1 cells by radioligand binding assay; assay type: cell-based, CHO-K1
Outline: (§2)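 Radioligand competition binding on membranes from CHO-K1 cells overexpressing the human orexin receptor.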

[7] = molecular target: T1, Orexin/Hypocretin receptor type 1; assay: Displacement of [3H]-(S)-N-(biphenyl-2-yl)-1-(2-(1-methyl-1H-benzo[d]imidazol-2-ylthio)acetyl)pyrrolidine-2-carboxamide from human OX1R expressed in CHOK1 cells by radioligand binding assay; assay type: cell-based, CHO-K1; outline: as §2
[8] = Clearance in Wistar Han rat at 10 mg/kg, po or 2 mg/kg, iv; assay type: ADME, organism-based; settings: in vivo
Outline: (§3)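 Pharmacokinetics in Wistar Han rats (n = 2) after intravenous and oral dosing. Oral dose was 10 mg/kg in PEG400:Tween80/water 40:10:50. IV dose was 2 mg/kg in DMSO/PEG400/water 20:60:20.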

[9] = Volume of distribution at steady state in dog at 10 mg/kg, po or 2 mg/kg, iv; assay type: ADME, organism-based, Canis lupus familiaris; settings: in vivo, read-out: Vdss
Outline: (§4)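 Dog pharmacokinetics determined after intravenous and oral administration.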

[10] = Volume of distribution at steady state in Wistar Han rat at 10 mg/kg, po or 2 mg/kg, iv; assay type: ADME, organism-based; settings: in vivo, read-out: Vdss; outline: as §3
[11] = Half life in Wistar Han rat at 10 mg/kg, po or 2 mg/kg, iv; assay type: ADME, organism-based; settings: in vivo; outline: as §3
[12] = Oral bioavailability in dog at 10 mg/kg; assay type: ADME, organism-based, Canis lupus familiaris; settings: in vivo; outline: as §4
[13] = Clearance in dog at 10 mg/kg, po or 2 mg/kg, iv; assay type: ADME, organism-based, Canis lupus familiaris; settings: in vivo; outline: as §4
[14] = Oral bioavailability in Wistar Han rat at 10 mg/kg; assay type: ADME, organism-based; settings: in vivo; outline: as §3
[15] = Half life in dog at 10 mg/kg, po or 2 mg/kg, iv; assay type: ADME, organism-based, Canis lupus familiaris; settings: in vivo; outline: as §4

Row | SMILES | IC50 [1] [nM] | IC50 (Orexin receptor type 2 [4]) [nM] | Ki (Orexin receptor type 2 [6]) [nM] | Ki [7] [nM] | Ratio IC50 (CHO-K1) | other results
1 | C[C@@H]1CC[C@@H](Oc2cc(C#N)ccn2)CN1C(=O)c1ccccc1OC(F)F | > 10000 | 37 |  |  | > 314 | solubility [2]: Insoluble; logD [3]: ND(Insoluble); CLint scaled [5]: 43 mL/min/kg
2 | C[C@@H]1CC[C@@H](Oc2cc(Cl)ccn2)CN1C(=O)c1ccccc1-n1nccn1 |  | 11 | 1.4 | 120 | 51 | 
3 | Cc1ccnc(O[C@@H]2CC[C@@H](C)N(C(=O)c3ccccc3-n3nccn3)C2)c1 | 788 |  | 2.6 | 166 | 49 | 
4 | C[C@@H]1CC[C@@H](Oc2cc(C(F)(F)F)ccn2)CN1C(=O)c1ccccc1-n1nccn1 | 370 |  | 0.2 | 64 | 21 | 
5 | Cc1cccnc1O[C@@H]1CC[C@@H](C)N(C(=O)c2ccccc2-n2nccn2)C1 |  |  | 621 | 4760 |  | 
6 | C[C@@H]1CC[C@@H](Oc2cc(I)ccn2)CN1C(=O)c1ccccc1-n1nccn1 |  | 7.2 | 0.4 | 59 | 57 | 
7 | Cc1cccc(O[C@@H]2CC[C@@H](C)N(C(=O)c3ccccc3-n3nccn3)C2)n1 | 745 | 33 | 7.6 | 12 | 23 | 
8 | COc1ccnc(O[C@@H]2CC[C@@H](C)N(C(=O)c3ccccc3-n3nccn3)C2)c1 |  |  | 1.3 | 140 | 49 | 
9 | C[C@@H]1CC[C@@H](Oc2cc(C#N)ccn2)CN1C(=O)c1ccccc1CC(F)(F)F | > 10000 | 32 |  |  | > 312 | solubility ([2]; read-out: solubility): 95 µM (≈ 38.3 µg/mL); logD ([3]; read-out: logD): 3.6; CLint scaled [5]: 132 mL/min/kg
10 | CC(C)OC(=O)c1ccccc1C(=O)N1C[C@H](Oc2cc(C#N)ccn2)CC[C@H]1C | 3300 | 38 |  |  | 87 | solubility ([2]; read-out: solubility): 115 µM (≈ 46.9 µg/mL); logD ([3]; read-out: logD): 3.6
11 | C[C@@H]1CC[C@@H](Oc2cc(F)ccn2)CN1C(=O)c1ccccc1-n1nccn1 |  |  | 3.9 | 430 | 68 | 
12 | CSc1ccnc(O[C@@H]2CC[C@@H](C)N(C(=O)c3ccccc3-n3nccn3)C2)c1 | 110 | 6.7 | 0.2 | 39 | 16 | 
13 | C[C@@H]1CC[C@@H](Oc2cc(N(C)C)ccn2)CN1C(=O)c1ccccc1-n1nccn1 | 1500 | 130 | 4.5 | 1400 | 12 | 
14 | Cc1ccc(O[C@@H]2CC[C@@H](C)N(C(=O)c3ccccc3-n3nccn3)C2)nc1 | 142 | 9 | 2.6 | 37 | 16 | 
15 | C[C@@H]1CC[C@@H](Oc2cc(Br)ccn2)CN1C(=O)c1ccccc1-n1nccn1 | 380 | 10 | 1.8 | 130 | 37 | 

Now from value to compound, other results behind:

Row | IC50 [1] [nM] | IC50 (Orexin receptor type 2 [4]) [nM] | Ki (Orexin receptor type 2 [6]) [nM] | Ki [7] [nM] | SMILES | Ratio IC50 (CHO-K1) | other results
16 | 2400 | 45 | 3.8 | 360 | C[C@@H]1CC[C@@H](Oc2cc(-c3ccccc3)ccn2)CN1C(=O)c1ccccc1-n1nccn1 | 54 | 
17 |  |  | 2400 | 14000 | C[C@@H]1CC[C@@H](Oc2ccccn2)CN1C(=O)c1ccccc1-n1nccn1 |  | 
18 | 7100 | 21 |  |  | CCOC(=O)c1ccccc1C(=O)N1C[C@H](Oc2cc(C#N)ccn2)CC[C@H]1C | 349 | solubility ([2]; read-out: solubility): 121 µM (≈ 47.6 µg/mL); logD ([3]; read-out: logD): 3.2; CLint scaled [5]: 37 mL/min/kg
19 | 240 | 10 | 0.6 | 49 | C#Cc1ccnc(O[C@@H]2CC[C@@H](C)N(C(=O)c3ccccc3-n3nccn3)C2)c1 | 23 | 
20 | 8400 | 25 |  |  | Cc1nc(-c2ccccc2C(=O)N2C[C@H](Oc3cc(C#N)ccn3)CC[C@H]2C)no1 | 361 | clearance [8]: 30 mL/min/kg; Vd [9]: 0.54 L/kg; Vd [10]: 1.3 L/kg; half-life [11]: 1.3 h; bioavailability [12]: 54%; solubility ([2]; read-out: solubility): 162 µM (≈ 65.4 µg/mL); logD ([3]; read-out: logD): 3; clearance [13]: 4.6 mL/min/kg; CLint scaled [5]: 23 mL/min/kg; bioavailability [14]: 26%; half-life [15]: 1.5 h
21 | 310 | 11 | 0.6 | 57 | CCc1ccnc(O[C@@H]2CC[C@@H](C)N(C(=O)c3ccccc3-n3nccn3)C2)c1 | 28 | 
22 | 510 | 16 | 0.9 | 350 | C[C@@H]1CC[C@@H](Oc2cc(S(C)(=O)=O)ccn2)CN1C(=O)c1ccccc1-n1nccn1 | 33 | 
23 | 1800 | 22 | 3.9 | 310 | COC(=O)c1ccnc(O[C@@H]2CC[C@@H](C)N(C(=O)c3ccccc3-n3nccn3)C2)c1 | 82 | 
24 | 3800 | 13 |  | 830 | C[C@@H]1CC[C@@H](Oc2cc(C#N)ccn2)CN1C(=O)c1ccccc1-n1nccn1 | 293 | clearance [8]: 18 mL/min/kg; Vd [9]: 1.5 L/kg; Vd [10]: 1.7 L/kg; half-life [11]: 1.7 h; bioavailability [12]: 13%; solubility ([2]; read-out: solubility): 148 µM (≈ 57.5 µg/mL); logD ([3]; read-out: logD): 3; clearance [13]: 27 mL/min/kg; CLint scaled [5]: 16 mL/min/kg; bioavailability [14]: 17%; half-life [15]: 1.1 h
25 | > 10000 | 95 | 6.5 | 470 | C[C@@H]1CC[C@@H](Oc2cc(C(=O)N(C)C)ccn2)CN1C(=O)c1ccccc1-n1nccn1 | > 105 | 
